Test [1] has as its target T1, Thymidine kinase, cytosolic (Cricetulus griseus) (UniProt P09768).
T1 sequence (whole entry): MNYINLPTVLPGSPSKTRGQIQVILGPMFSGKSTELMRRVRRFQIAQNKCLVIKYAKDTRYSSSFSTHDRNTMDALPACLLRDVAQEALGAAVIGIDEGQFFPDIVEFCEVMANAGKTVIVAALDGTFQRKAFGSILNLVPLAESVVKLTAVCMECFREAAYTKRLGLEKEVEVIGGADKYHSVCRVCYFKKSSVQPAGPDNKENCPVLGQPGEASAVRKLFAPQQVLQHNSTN
Description: Activity at thymidine kinase in BHK21 (C13) cells at 400 uM after 30 mins relative to thymidine. Type of test: cell-based. As to conditions: Mesocricetus auratus. An outline of the steps:
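Radiolabeled thymidine or 2'-deoxyuridine derivatives tested as substrates: 40 μL BHK21(C13) 100000g supernatant, Tris-HCl 0.05 M pH 8.0, ATP 5 mM, MgCl2 2.5 mM, no thymidine, 30 min at 37 °C. Products separated by paper electrophoresis in 0.05 M triethylammonium bicarbonate pH 7.6; radioactivity counted in the TMP region.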

In test [2] the target is T1, Thymidine kinase, cytosolic (Cricetulus griseus). Description: Inhibition of thymidine kinase in BHK21 (C13) cells using thymidine as substrate assessed as formation of TMP at 14.4 mM. Type of test: cell-based. Conditions: Mesocricetus auratus. An outline of the steps: (§1)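 BHK21(C13) 100000g supernatant in Tris-HCl 0.05 M pH 8.0, ATP 5 mM, MgCl2 2.5 mM, [14C]thymidine 3.6 μM, 10 min at 37 °C. Reaction stopped by boiling; [14C]TMP bound to DEAE-cellulose disks and counted by liquid scintillation, corrected for unincubated blanks.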

Test [3] shares this target. In words: Inhibition of thymidine kinase in BHK21 (C13) cells using thymidine as substrate assessed as formation of TMP at 7.2 mM. Type of test: cell-based. As to conditions: Mesocricetus auratus. An outline of the steps: as §1
The target is the same in test [4]. In words: Inhibition of thymidine kinase in BHK21 (C13) cells using [14C]thymidine at 100 to 200 uM after 10 mins by liquid scintillation spectrometer analysis relative to control in presence of Mg2+. Conditions: Mesocricetus auratus. Type of test: cell-based.
Test [5] has as its target T2, Thymidine kinase 2, mitochondrial (Homo sapiens) (UniProt O00142).
T2 sequence (whole entry): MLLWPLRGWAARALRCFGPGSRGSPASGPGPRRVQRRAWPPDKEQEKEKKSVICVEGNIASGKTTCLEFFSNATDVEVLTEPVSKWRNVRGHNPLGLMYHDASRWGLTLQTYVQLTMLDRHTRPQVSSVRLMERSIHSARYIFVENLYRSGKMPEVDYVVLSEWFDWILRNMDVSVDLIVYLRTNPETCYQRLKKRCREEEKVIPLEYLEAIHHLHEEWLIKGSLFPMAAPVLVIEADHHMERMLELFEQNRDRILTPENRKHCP
Description: Effect on human mitochondrial thymidine kinase using [14C]thymidine at 2 mM after 10 mins by liquid scintillation spectrometer analysis relative to control in presence of Mg2+.

Test [6] deals with T1, Thymidine kinase, cytosolic (Cricetulus griseus). Description: Effect on thymidine kinase in BHK21 (C13) cells using [14C]thymidine at 5 mM after 10 mins by liquid scintillation spectrometer analysis relative to control in presence of Mg2+. Format: cell-based. Conditions: Mesocricetus auratus. An outline of the steps:
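BHK21(C13) high-speed supernatant, 10 min at 37 °C, [14C]TMP on DEAE-cellulose disks, scintillation counting. Phosphate donors (nucleoside triphosphates 5 mM, giving 2.5 mM Mg2+ triphosphates) tested with 14.4 μM [14C]thymidine. Inhibitor assays used 0.19 mM [14C]thymidine: 5-iodo nucleosides at 0.19 mM with saturating Mg2+-ATP, or dCTP 5 mM with ATP 5 mM and MgCl2 7.5 mM.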

The target in test [7] is T3, Thymidine kinase, cytosolic (Homo sapiens) (UniProt P04183).
T3 sequence (whole entry): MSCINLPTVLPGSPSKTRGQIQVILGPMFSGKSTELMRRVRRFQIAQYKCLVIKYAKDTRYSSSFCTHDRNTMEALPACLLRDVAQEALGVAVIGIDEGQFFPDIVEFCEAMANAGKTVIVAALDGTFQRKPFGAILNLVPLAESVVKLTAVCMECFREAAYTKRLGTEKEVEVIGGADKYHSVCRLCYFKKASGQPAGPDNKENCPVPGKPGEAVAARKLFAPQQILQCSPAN
Description: Effect on human cytoplasmic thymidine kinase using [14C]thymidine at 2 mM after 10 mins by liquid scintillation spectrometer analysis relative to control in presence of Mg2+.

Test [8] concerns the target T4, Thymidine kinase, cytosolic (Mus musculus, UniProt P04184).
T4 sequence (P04184 whole entry): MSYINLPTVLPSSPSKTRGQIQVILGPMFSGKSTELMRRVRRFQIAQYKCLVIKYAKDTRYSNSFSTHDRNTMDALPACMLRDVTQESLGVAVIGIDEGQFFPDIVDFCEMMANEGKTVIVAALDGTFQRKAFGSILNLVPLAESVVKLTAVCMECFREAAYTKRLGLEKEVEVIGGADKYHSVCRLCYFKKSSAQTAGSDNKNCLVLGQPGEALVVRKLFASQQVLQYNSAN
In words: Competitive inhibition of thymidine kinase in mouse Ehrlich's ascites cells.

Test [9] deals with T1, Thymidine kinase, cytosolic (Cricetulus griseus). Description: Inhibition of thymidine kinase in BHK21 (C13) cells using thymidine as substrate assessed as formation of TMP at 2 mM. Type of test: cell-based. As to conditions: Mesocricetus auratus. An outline of the steps: as §1
For test [10] the target is unchanged. Description: Inhibition of thymidine kinase in BHK21 (C13) cells using thymidine as substrate assessed as formation of TMP at 4 mM. Format: cell-based. Conditions: Mesocricetus auratus. An outline of the steps:
as §1

Test [11] shares this target. In words: Inhibition of thymidine kinase in BHK21 (C13) cells using thymidine as substrate assessed as formation of TMP at 1.4 mM. Type of test: cell-based. As to conditions: Mesocricetus auratus. Put shortly:
as §1

The target is the same in test [12]. In words: Inhibition of thymidine kinase in BHK21 (C13) cells using thymidine as substrate assessed as formation of TMP at […]. Type of test: cell-based. As to conditions: Mesocricetus auratus.
For test [13] the target is unchanged. Description: Inhibition of thymidine kinase in BHK21 (C13) cells using thymidine as substrate assessed as formation of TMP at 6.6 mM. Format: cell-based. Conditions: Mesocricetus auratus. An outline of the steps: as §1
The target is the same in test [14]. In words: Inhibition of thymidine kinase in BHK21 (C13) cells using thymidine as substrate assessed as formation of TMP at 13.2 mM. Type of test: cell-based. As to conditions: Mesocricetus auratus. An outline of the steps: as §1
The target is the same in test [15]. Description: Inhibition of thymidine kinase in BHK21 (C13) cells using thymidine as substrate assessed as formation of TMP at 0.2 mM. Type of test: cell-based. As to conditions: Mesocricetus auratus. Put shortly: as §1
Test [16] has the same target. Description: Inhibition of thymidine kinase in BHK21 (C13) cells using thymidine as substrate assessed as formation of TMP at 0.1 mM. Type of test: cell-based. Conditions: Mesocricetus auratus. Put shortly:
as §1

Activity calls are given as the source filed them. The calls are words filed in the database; no cut-off is given here.

The text below walks through data of ChEMBL document CHEMBL3227986, “Design of species- or isozyme-specific enzyme inhibitors. 1. Effect of thymidine substituents on affinity for the thymidine site of hamster cytoplasmic thymidine kinase” (J Med Chem, 1979).

As to `CC(=O)NCC(O)[C@H]1O[C@@H](n2cc(C)c(=O)[nH]c2=O)C[C@@H]1O` (stereo in doubt; [14C]4a), the outcome in test [1] was inactive.
The inhibition is how much of the control response was suppressed. Take `CCn1c(=O)ccn([C@H]2C[C@H](O)[C@@H](CO)O2)c1=O`: the figures for the inhibition in test [2] and in test [3] were 45% and 24%, respectively.
In the case of `CCC(=O)NCC(OP(=O)(O)OP(=O)(O)OP(=O)(O)O)[C@H]1O[C@@H](n2cc(C)c(=O)[nH]c2=O)C[C@@H]1O` (single isomer, unassigned; more polar), the inhibition result in test [4] is “Active”.
As to `Nc1ncnc2c1ncn2[C@@H]1O[C@H](COP(=O)(O)OP(=O)(O)OP(=O)(O)O)[C@@H](O)[C@H]1O`, the Activity in [5], in test [6] and in test [7] was 100% each time.
For `CCC(=O)NCC(OP(=O)(O)OP(=O)(O)OP(=O)(O)O)[C@H]1O[C@@H](n2cc(C)c(=O)[nH]c2=O)C[C@@H]1O` (single isomer, unassigned), the inhibition result in test [4] is “Active”.
As for `Nc1ccn([C@@H]2O[C@H](COP(=O)(O)OP(=O)(O)OP(=O)(O)O)[C@@H](O)[C@H]2O)c(=O)n1`, the Activity in test [5] worked out at 79%; in [6] it was 15%; in [7], 21%.
A word on the Ki: it is a measure of affinity in units of concentration, obtained from inhibition or displacement. A high value points to lower affinity. Turning to `CCOC1N([C@H]2C[C@H](O)[C@@H](CO)O2)C(=O)NC(=O)C1(C)Br` (single isomer, unassigned), the Ki in test [8] amounted to 24 µM.
In the case of `O=C(CI)NCCC(=O)Nc1cn([C@H]2C[C@H](O)[C@@H](CO)O2)c(=O)[nH]c1=O`, the values for the inhibition in [9] and in [10] were 22% and 36%, respectively.
On to `CC[S+]([O-])C[C@H]1O[C@@H](n2cc(C)c(=O)[nH]c2=O)C[C@@H]1O` (some centres not stated), for which the inhibition in test [11] worked out at 13%; in test [12], 30%.
Turning to `CCCC(=O)NC[C@H]1O[C@@H](n2cc(C)c(=O)[nH]c2=O)C[C@@H]1O`, the inhibition in test [13] is 38%; in test [14], 77%.
`CCOC1N([C@H]2C[C@H](O)[C@@H](CO)O2)C(=O)NC(=O)C1(C)Br` (single isomer, unassigned; more polar) had a Ki in test [8] of 24 µM.
For `Nc1ncnc2c1ncn2[C@H]1C[C@H](O)[C@@H](COP(=O)(O)OP(=O)(O)OP(=O)(O)O)O1`, the figures for the Activity in test [5], in test [6] and in test [7] were 56%, 107% and 108%, respectively.
Regarding `CCCn1c(=O)c(C)cn([C@H]2C[C@H](O)[C@@H](CO)O2)c1=O`, the inhibition in test [15] worked out at 34%; in test [16] it was 16%.
As for `Nc1nc(=O)c2ncn([C@@H]3O[C@H](COP(=O)(O)OP(=O)(O)OP(=O)(O)O)[C@@H](O)[C@@H]3O)c2[nH]1`, the Activity in test [5] was 46%; in test [6], 6%; in test [7], 36%.
